According to ChEMBL document CHEMBL1147263, “New cinnamylphenols from Dalbergia species with cancer chemopreventive activity” (J Nat Prod, 2003):

Columns and labels:
Raji [1] = assay: Inhibition of 12-O-tetradecanoylphorbol-13-acetate-induced EBV-early antigen activation in human Raji cells assessed as EA induction at 0.32 nmol relative to 12-O-tetradecanoylphorbol-13-acetate; assay type: cell-based; parameters: scale not given: the % may be the effect or the level left; conditions: human gammaherpesvirus 4
Procedure, shortened: (§1)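 Raji cells at 10^6 cells/mL resuspended in RPMI 1640 + 10% FCS containing 4 mM n-butyric acid, 32 pmol TPA (20 ng/mL in DMSO) and test compound in DMSO. Incubated 48 h at 37 °C. EA-positive cells scored blind, ≥500 cells per assay. Reported as % EBV-EA activation ± SD relative to the TPA-only control (100%).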

[2] = Inhibition of 12-O-tetradecanoylphorbol-13-acetate-induced EBV-early antigen activation in human Raji cells assessed per 32 pmol TPA; assay type: cell-based, human gammaherpesvirus 4
Procedure, shortened: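 IC50 given as the mol ratio of compound to TPA giving 50% inhibition of EBV-EA activation versus the TPA-only control (32 pmol TPA = 100%). Raji cells were kept in RPMI 1640/10% FCS with 4 mM n-butyric acid and DMSO-dissolved compound at 10–1000 mol ratio, 48 h, 37 °C. EA-positive cells were counted blind, ≥500 per assay.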

Raji [3] = assay: Inhibition of 12-O-tetradecanoylphorbol-13-acetate-induced EBV-early antigen activation in human Raji cells assessed as EA induction at 32 nmol relative to 12-O-tetradecanoylphorbol-13-acetate; assay type: cell-based; parameters: scale not given: the % may be the effect or the level left; conditions: human gammaherpesvirus 4; procedure, shortened: as §1
[4] = Cytotoxicity against human Raji cells assessed as cell viability at 0.32 nmol after 48 hrs by trypan blue staining method; assay type: cell-based; conditions: read-out: Activity
Procedure, shortened: (§2)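 Raji cells grown to 10^6 cells/mL, pelleted and resuspended in RPMI 1640 + 10% FCS with 4 mM n-butyric acid, 32 pmol TPA (20 ng/mL) and test compound in DMSO (mol ratio to TPA 10–1000, i.e. 0.32–32 nmol). Incubated 48 h at 37 °C. Viability then counted on a hemocytometer with Trypan Blue. ≥60% survival required for valid EA readings.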

[5] = Cytotoxicity against human Raji cells assessed as cell viability at 32 nmol after 48 hrs by trypan blue staining method; assay type: cell-based; conditions: read-out: Activity; procedure, shortened: as §2
Raji [6] = assay: Inhibition of 12-O-tetradecanoylphorbol-13-acetate-induced EBV-early antigen activation in human Raji cells assessed as EA induction at 16 nmol relative to 12-O-tetradecanoylphorbol-13-acetate; assay type: cell-based; parameters: scale not given: the % may be the effect or the level left; conditions: human gammaherpesvirus 4; procedure, shortened: as §1
[7] = Cytotoxicity against human Raji cells assessed as cell viability at 3.2 nmol after 48 hrs by trypan blue staining method; assay type: cell-based; conditions: read-out: Activity; procedure, shortened: as §2
[8] = Cytotoxicity against human Raji cells assessed as cell viability at 16 nmol after 48 hrs by trypan blue staining method; assay type: cell-based; conditions: read-out: Activity; procedure, shortened: as §2
Raji [9] = assay: Inhibition of 12-O-tetradecanoylphorbol-13-acetate-induced EBV-early antigen activation in human Raji cells assessed as EA induction at 3.2 nmol relative to 12-O-tetradecanoylphorbol-13-acetate; assay type: cell-based; parameters: scale not given: the % may be the effect or the level left; conditions: human gammaherpesvirus 4; procedure, shortened: as §1

Compound	Activity (Raji [1])	IC50 [2]	Activity (Raji [3])	viability at 48 h, 0.32 nmol [4]	viability at 48 h, 32 nmol [5]	Activity (Raji [6])	viability at 48 h, 3.2 nmol [7]	viability at 48 h, 16 nmol [8]	Activity (Raji [9])
CC1=C(/C=C/C(C)=C/C=C/C(C)=C/C=C/C=C(C)/C=C/C=C(C)/C=C/C2=C(C)CCCC2(C)C)C(C)(C)CCC1 [BETA CAROTENE]	100%	400 molar ratio	9.1%						
COc1c(O)cccc1/C=C/Cc1ccc(O)c(OC)c1OC [DALBERATIN A]	85.1%	213 molar ratio	0%	> 80%	60%	18.5%	> 80%	> 80%	63.6%
COc1ccc(O)c(/C=C/Cc2ccc(O)c(OC)c2OC)c1 [DALBERATIN B]	91.7%	303 molar ratio	0%	> 80%	70%	31.1%	> 80%	> 80%	68.3%
COc1ccc(C/C=C/c2cccc(O)c2OC)c(OC)c1O [DALBERATIN C]	86.7%	223 molar ratio	0%	> 80%	60%	20.9%	> 80%	> 80%	65%
COc1c(O)cccc1/C=C/Cc1ccc(O)c(O)c1OC [DALBERATIN E]	82%	209 molar ratio	0%	> 80%	70%	16.4%	> 80%	> 80%	60.3%
